Experimental data pooled from the literature.
Lines come from different studies, so protocols differ.
Nectin-4: Nectin-4 (Homo sapiens, UniProt Q96NY8)
PFF0160c E182D: Dihydroorotate dehydrogenase (quinone), mitochondrial (PFF0160c, Plasmodium falciparum, UniProt Q08210, E182D)
Oprm1: Mu-type opioid receptor (Oprm1, Mus musculus, UniProt P42866)
SIGMAR1: Sigma non-opioid intracellular receptor 1 (SIGMAR1, Homo sapiens, UniProt Q99720)

CCCC[C@@H]1NC(=O)[C@H](Cc2ccc(O)cc2)NC(=O)[C@@H]2CCCN2C(=O)[C@H](CC(=O)O)NC(=O)[C@H](C)NC(=O)[C@H](Cc2ccccc2)NC(=O)[C@@H]2CSCCC(=O)N3CN(CN(C3)C(=O)CCSCCC(=O)N[C@@H](CC(C)(C)C)C(=O)N3CCC[C@H]3C(=O)N[C@@H](CCC(=O)O)C(=O)N[C@H](CCCCNC(=O)CCc3cn(CCOCCOCCOCCOCCOCCC(=O)N[C@H]4CSCCC(=O)N5CN6CN(C5)C(=O)CCSC[C@H](NC(=O)[C@@H](CC(=O)O)NC(=O)[C@H](Cc5cccc7ccccc57)NC(=O)[C@@H]5CCCN5C4=O)C(=O)N[C@@H](CCSC)C(=O)N[C@@H](CCCCNC(=N)N)C(=O)N[C@@H](CC(=O)O)C(=O)N[C@@H](Cc4c[nH]c5ccccc45)C(=O)N[C@@H](CO)C(=O)N[C@@H]([C@@H](C)O)C(=O)N4CCC[C@H]4C(=O)N4C[C@H](O)C[C@H]4C(=O)N[C@@H](Cc4c[nH]c5ccccc45)C(=O)N[C@H](C(N)=O)CSCCC6=O)nn3)C(=O)N3CCC[C@H]3C(=O)N[C@@H](Cc3ccc(O)cc3)C(=O)N2)C(=O)CCSCCNC1=O
Kd (Nectin-4; binding, SPR): 1 nM

C[C@@H]1CN(c2ccc(O)c(NS(=O)(=O)c3ccc(-c4ccco4)cc3)c2)C[C@H](C)N1
IC50 (PFF0160c E182D; enzyme activity, inhibitor, absorbance): 4020 nM

O=C(N[C@@H]1C=C[C@@]2(O)[C@H]3Cc4ccc(O)c5c4[C@@]2(CCN3CC2CC2)[C@H]1O5)c1c[nH]c2ncccc12
Ki (Oprm1; ligand displacement, radioligand): 0.28 nM

CCn1c(-c2ccccc2)cc2nnc3ccccc3c21
IC50 (Dihydroorotate dehydrogenase (quinone), mitochondrial (PFF0160c, Plasmodium falciparum, UniProt Q08210); enzyme activity, inhibitor, absorbance): 458 nM

CCCC[C@@H]1NC(=O)[C@H](Cc2ccc(O)cc2)NC(=O)[C@@H]2CCCN2C(=O)[C@H](CC(=O)O)NC(=O)[C@H](C)NC(=O)[C@H](Cc2ccccc2)NC(=O)[C@@H]2CSCCC(=O)N3CN(CN(C3)C(=O)CCSC[C@@H](C(=O)N[C@@H](C)C(N)=O)NC1=O)C(=O)CCSC[C@H](NC(C)=O)C(=O)N[C@@H](CC(C)(C)C)C(=O)N1CCC[C@H]1C(=O)N[C@@H](CCC(=O)O)C(=O)N[C@H](CCCCNC(=O)CCc1cn(CCOCCOCCOCCOCCOCCC(=O)N[C@H]3CSCCC(=O)N4CN5CN(C4)C(=O)CCSC[C@H](NC(=O)[C@@H](CCC(=O)O)NC(=O)[C@H](Cc4cccc6ccccc46)NC(=O)[C@@H]4CCCN4C3=O)C(=O)N[C@@H](CC(C)C)C(=O)N[C@@H](CCCCNC(=N)N)C(=O)N[C@@H](CC(=O)O)C(=O)N[C@@H](Cc3c[nH]c4ccccc34)C(=O)N[C@@H](CO)C(=O)N[C@@H]([C@@H](C)O)C(=O)N3CCC[C@H]3C(=O)N3C[C@H](O)C[C@H]3C(=O)N[C@@H](Cc3c[nH]c4ccccc34)C(=O)N[C@H](C(N)=O)CSCCC5=O)nn1)C(=O)N1CCC[C@H]1C(=O)N[C@@H](Cc1ccc(O)cc1)C(=O)N2
Kd (Nectin-4; binding, SPR): 4.2 nM

COc1cc2c(cc1OC)C(=O)C(CC1CCN(Cc3ccccc3)CC1)C2 (stereo not shown)
Ki (SIGMAR1; ligand displacement, radioligand): 19.1 nM

CCCC[C@@H]1NC(=O)[C@H](Cc2ccc(O)cc2)NC(=O)[C@@H]2CCCN2C(=O)[C@H](CC(=O)O)NC(=O)[C@H](C)NC(=O)[C@H](Cc2ccccc2)NC(=O)[C@@H]2CSCCC(=O)N3CN(CN(C3)C(=O)CCSC[C@@H](C(=O)N[C@@H](CNC(=O)CCc3cn(CCOCCOCCOCCOCCOCCOCCOCCOCCOCCOCCNC(=O)N[C@H]4CSCCC(=O)N5CN6CN(C5)C(=O)CCSC[C@H](NC(=O)[C@@H](CC(=O)O)NC(=O)[C@H](Cc5cccc7ccccc57)NC(=O)[C@@H]5CCCN5C4=O)C(=O)N[C@@H](CCSC)C(=O)N[C@@H](CCCCNC(=N)N)C(=O)N[C@@H](CC(=O)O)C(=O)N[C@@H](Cc4c[nH]c5ccccc45)C(=O)N[C@@H](CO)C(=O)N[C@@H]([C@@H](C)O)C(=O)N4CCC[C@H]4C(=O)N4C[C@H](O)C[C@H]4C(=O)N[C@@H](Cc4c[nH]c5ccccc45)C(=O)N[C@H](C(N)=O)CSCCC6=O)nn3)C(N)=O)NC1=O)C(=O)CCSC[C@H](NC(=O)[C@H](C)NC(C)=O)C(=O)N[C@@H]([C@@H](C)CC)C(=O)N[C@@H](CCC(=O)O)C(=O)N[C@@H](CCC(=O)O)C(=O)NCC(=O)N[C@@H](CCC(N)=O)C(=O)N[C@@H](Cc1ccc(O)cc1)C(=O)N2
Kd (Nectin-4; binding, SPR): 1.7 nM

CCC(c1ccccc1)c1nn2c(-c3cccs3)nnc2s1 (stereo not shown)
IC50 (PFF0160c E182D; enzyme activity, inhibitor, absorbance): 171 nM

O=C(N[C@@H]1C=C[C@@]2(O)[C@H]3Cc4ccc(O)c5c4[C@@]2(CCN3CC2CC2)[C@H]1O5)c1c[nH]c2ccncc12
Ki (Oprm1; ligand displacement, radioligand): 0.94 nM

CC(CN1c2ccccc2Sc2ccccc21)N(C)C (stereo not shown)
Ki (SIGMAR1; ligand displacement, radioligand): 433 nM

CCc1nc2nc(C)cc(Nc3cc(C)cc(C)c3)n2n1
IC50 (PFF0160c E182D; enzyme activity, inhibitor, absorbance): 8560 nM

CCCC[C@@H]1NC(=O)[C@H](Cc2ccc(O)cc2)NC(=O)[C@@H]2CCCN2C(=O)[C@H](CC(=O)O)NC(=O)[C@H](C)NC(=O)[C@H](Cc2ccccc2)NC(=O)[C@@H]2CSCCC(=O)N3CN(CN(C3)C(=O)CCSC[C@@H](C(=O)N[C@@H](C)C(N)=O)NC1=O)C(=O)CCSC[C@H](NC(C)=O)C(=O)N[C@@H](CC(C)(C)C)C(=O)N1CCC[C@H]1C(=O)N[C@@H](CCC(=O)O)C(=O)N[C@H](CCCCNC(=O)CCc1cn(CCOCCOCCOCCOCCOCCC(=O)NCCCC[C@H]3NC(=O)[C@H](Cc4cccc5ccccc45)NC(=O)[C@@H]4CCCN4C(=O)[C@@H](NC(C)=O)CSCCC(=O)N4CN5CN(C4)C(=O)CCSC[C@H](NC3=O)C(=O)N[C@@H](CCSC)C(=O)N[C@@H](CCCCNC(=N)N)C(=O)N[C@@H](CC(=O)O)C(=O)N[C@@H](Cc3c[nH]c4ccccc34)C(=O)N[C@@H](CO)C(=O)N[C@@H]([C@@H](C)O)C(=O)N3CCC[C@H]3C(=O)N3C[C@H](O)C[C@H]3C(=O)N[C@@H](Cc3c[nH]c4ccccc34)C(=O)N[C@H](C(N)=O)CSCCC5=O)nn1)C(=O)N1CCC[C@H]1C(=O)N[C@@H](Cc1ccc(O)cc1)C(=O)N2
Kd (Nectin-4; binding, SPR): 1.3 nM

CCn1cc(C(=O)NC2CCNCC2)n(Cc2ccccc2)c1=O
IC50 (PFF0160c E182D; enzyme activity, inhibitor, absorbance): 8940 nM

COc1ccc(CN2CCN(Cc3ccccc3)CC2)cc1
Ki (SIGMAR1; ligand displacement, radioligand): 13.8 nM

CCCC[C@@H]1NC(=O)[C@H](Cc2ccc(O)cc2)NC(=O)[C@@H]2CCCN2C(=O)[C@H](CC(=O)O)NC(=O)[C@H](C)NC(=O)[C@H](Cc2ccccc2)NC(=O)[C@@H]2CSCCC(=O)N3CN(CN(C3)C(=O)CCSC[C@@H](C(=O)N[C@@H](C)C(N)=O)NC1=O)C(=O)CCSC[C@H](NC(C)=O)C(=O)N[C@@H](CC(C)(C)C)C(=O)N1CCC[C@H]1C(=O)N[C@@H](CCC(=O)O)C(=O)N[C@H](CCCCNC(=O)CCc1cn(CCOCCOCCOCCOCCOCCC(=O)NCCCC[C@H]3NC(=O)[C@H](Cc4cccc5ccccc45)NC(=O)[C@@H]4CCCN4C(=O)[C@@H](NC(C)=O)CSCCC(=O)N4CN5CN(C4)C(=O)CCSC[C@H](NC3=O)C(=O)N[C@@H](CCSC)C(=O)N[C@@H](CCCCNC(=N)N)C(=O)N[C@@H](CCC(=O)O)C(=O)N[C@@H](Cc3c[nH]c4ccccc34)C(=O)N[C@@H](CO)C(=O)N[C@@H]([C@@H](C)O)C(=O)N3CCC[C@H]3C(=O)N3C[C@H](O)C[C@H]3C(=O)N[C@@H](Cc3c[nH]c4ccccc34)C(=O)N[C@H](C(N)=O)CSCCC5=O)nn1)C(=O)N1CCC[C@H]1C(=O)N[C@@H](Cc1ccc(O)cc1)C(=O)N2
Kd (Nectin-4; binding, SPR): 1.8 nM

O=C(N[C@H]1C=C[C@@]2(O)[C@H]3Cc4ccc(O)c5c4[C@@]2(CCN3CC2CC2)[C@H]1O5)c1c[nH]c2cnccc12
Ki (Oprm1; ligand displacement, radioligand): 1.16 nM
